Calls of active or inactive are those of the source. The calls are words filed in the database; no cut-off is given here. Bridge positions count the residues as written; N and C are the ends. Square brackets hold non-standard residues; d marks the D form. Peptide text beside a SMILES is read from it. I, II: the chains in the order shown. * marks the point of attachment. X1 = COc1cc2c(c(OC)c1OC)-c1ccc(OC)c(=O)cc1[C@@H](N(C(C)=O)C(=O)[C@H](CS)N*)CC2; X2 = O=C(CCS[C@@H]1O[C@H](CO)[C@H](O)[C@H](O)[C@H]1O)*; βGal = OC[C@H]1O[C@@H](*)[C@H](O)[C@@H](O)[C@H]1O; Dap = NC[C@H](N)C(=O)O; Mpa = O=C(O)CCS
How the values were obtained:
[1] = test system: MEF; assay: Cytotoxicity against MEF cells assessed as dead cells at 5 uM after 48 hrs by visual cell counting under the microscope; conditions: mouse
[2] = test system: Jurkat; assay: Cytotoxicity against human Jurkat cells at 5 uM after 48 hrs; type: functional, cell-based
In short: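 Jurkat cells (RPMI, 10% FCS, 37 °C, 5% CO2) seeded at 50,000 cells per mL, grown overnight, then dosed with colchicine–dendrimer conjugate at 5 μM final from sterile water stock. After 48 h, propidium iodide added 2 min before FACS (excitation 488 nm); dead vs healthy cells counted, reported as % dead cells.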

[3] = test system: Jurkat; assay: Cytotoxicity against human Jurkat cells after 48 hrs; type: functional; conditions: read-out: LD50 (the source's name)
In short: (§1)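 Jurkat cells were grown in RPMI with 10% FCS, penicillin/streptomycin and L-glutamine at 37 °C and 5% CO2. They were seeded at 50,000 cells/mL and cultured overnight, then given compound from sterile water stock and held 48 h. Propidium iodide was added 2 min before FACS (excitation 488 nm). Dead cells were counted at 5 µM final. LD50 was derived from dose–response curves.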

[4] = test system: Jurkat; assay: Cytotoxicity against human Jurkat cells assessed as dead cells at 5 uM after 48 hrs by propidium iodide-based FACS flow cytometry; type: functional
In short: as §1

SMILES	Activity [1] [%]	Activity [2]	CC50 [3] [µM]	Activity [4]
COc1cc2c(c(OC)c1OC)-c1ccc(OC)c(=O)cc1[C@@H](N(C(C)=O)C(=O)[C@H](CS)NC(=O)[C@H](CC(=O)O)NC(=O)[C@H](Cc1cnc[nH]1)NC(=O)[C@H](CCCNC(=N)N)NC(=O)[C@@H](NC(=O)[C@H](CNC(=O)[C@H](C)NC(=O)[C@H](Cc1cnc[nH]1)NC(=O)[C@H](CCCNC(=N)N)NC(=O)CNC(=O)CCS[C@@H]1O[C@H](CO)[C@H](O)[C@H](O)[C@H]1O)NC(=O)[C@H](C)NC(=O)[C@H](Cc1cnc[nH]1)NC(=O)[C@H](CCCNC(=N)N)NC(=O)CNC(=O)CCS[C@@H]1O[C@H](CO)[C@H](O)[C@H](O)[C@H]1O)[C@@H](C)O)CC2 (I: [Mpa](βGal)GRHA[Dap]TRHD-X1 / II: [Mpa](βGal)GRHA; amide I:6-II:C) [listing 1 of 2 here]	51			
CC[C@H](C)[C@H](NC(=O)[C@@H]1CCCN1C(=O)[C@H](CNC(=O)[C@@H]1CCCN1C(=O)CNC(=O)[C@H](CC(=O)O)NC(=O)[C@H](CCCCNC(=O)CCS[C@@H]1O[C@H](CO)[C@H](O)[C@H](O)[C@H]1O)NC(=O)CCS[C@@H]1O[C@H](CO)[C@H](O)[C@H](O)[C@H]1O)NC(=O)[C@@H]1CCCN1C(=O)CNC(=O)[C@H](CC(=O)O)NC(=O)[C@H](CCCCNC(=O)CCS[C@@H]1O[C@H](CO)[C@H](O)[C@H](O)[C@H]1O)NC(=O)CCS[C@@H]1O[C@H](CO)[C@H](O)[C@H](O)[C@H]1O)C(=O)N[C@@H](CCC(=O)O)C(=O)N[C@H](C(=O)N[C@@H](CS)C(=O)N(C(C)=O)[C@H]1CCc2cc(OC)c(OC)c(OC)c2-c2ccc(OC)c(=O)cc21)C(C)C (I: [Mpa](βGal)K(X2)DGP[Dap]PIEV-X1 / II: [Mpa](βGal)K(X2)DGP; amide I:6-II:C)		inactive		
CC[C@H](C)[C@H](NC(=O)[C@@H]1CCCN1C(=O)[C@H](CNC(=O)[C@@H]1CCCN1C(=O)CNC(=O)[C@H](CC(N)=O)NC(=O)[C@H](CCCCNC(=O)CCS[C@@H]1O[C@H](CO)[C@H](O)[C@H](O)[C@H]1O)NC(=O)CCS[C@@H]1O[C@H](CO)[C@H](O)[C@H](O)[C@H]1O)NC(=O)[C@@H]1CCCN1C(=O)CNC(=O)[C@H](CC(N)=O)NC(=O)[C@H](CCCCNC(=O)CCS[C@@H]1O[C@H](CO)[C@H](O)[C@H](O)[C@H]1O)NC(=O)CCS[C@@H]1O[C@H](CO)[C@H](O)[C@H](O)[C@H]1O)C(=O)N[C@@H](CCC(=O)O)C(=O)N[C@H](C(=O)N[C@@H](CS)C(=O)N(C(C)=O)[C@H]1CCc2cc(OC)c(OC)c(OC)c2-c2ccc(OC)c(=O)cc21)C(C)C (I: [Mpa](βGal)K(X2)NGP[Dap]PIEV-X1 / II: [Mpa](βGal)K(X2)NGP; amide I:6-II:C)		inactive		
COc1cc2c(c(OC)c1OC)-c1ccc(OC)c(=O)cc1[C@@H](NC(C)=O)CC2 [COLCHICINE]	57		0.02	85%
COc1cc2c(c(OC)c1OC)-c1ccc(OC)c(=O)cc1[C@@H](N(C(C)=O)C(=O)[C@H](CS)NC(=O)[C@H](CC(=O)O)NC(=O)[C@H](CC(C)C)NC(=O)[C@H](Cc1ccc(O)cc1)NC(=O)[C@@H](NC(=O)[C@H](CNC(=O)[C@H](C)NC(=O)[C@H](CO)NC(=O)[C@H](CC(=O)O)NC(=O)[C@H](Cc1ccccc1)NC(=O)CCS[C@@H]1O[C@H](CO)[C@H](O)[C@H](O)[C@H]1O)NC(=O)[C@H](C)NC(=O)[C@H](CO)NC(=O)[C@H](CC(=O)O)NC(=O)[C@H](Cc1ccccc1)NC(=O)CCS[C@@H]1O[C@H](CO)[C@H](O)[C@H](O)[C@H]1O)[C@@H](C)O)CC2 (I: [Mpa](βGal)FDSA[Dap]TYLD-X1 / II: [Mpa](βGal)FDSA; amide I:6-II:C) [listing 1 of 2 here]			1.53	<=91%
COc1cc2c(c(OC)c1OC)-c1ccc(OC)c(=O)cc1[C@@H](N(C(C)=O)C(=O)[C@H](CS)NC(=O)[C@H](CC(=O)O)NC(=O)[C@H](Cc1cnc[nH]1)NC(=O)[C@H](CCCNC(=N)N)NC(=O)[C@@H](NC(=O)[C@H](CNC(=O)[C@H](C)NC(=O)[C@H](Cc1cnc[nH]1)NC(=O)[C@H](CCCNC(=N)N)NC(=O)CNC(=O)CCS[C@@H]1O[C@H](CO)[C@H](O)[C@H](O)[C@H]1O)NC(=O)[C@H](C)NC(=O)[C@H](Cc1cnc[nH]1)NC(=O)[C@H](CCCNC(=N)N)NC(=O)CNC(=O)CCS[C@@H]1O[C@H](CO)[C@H](O)[C@H](O)[C@H]1O)[C@@H](C)O)CC2 (I: [Mpa](βGal)GRHA[Dap]TRHD-X1 / II: [Mpa](βGal)GRHA; amide I:6-II:C) [listing 2 of 2 here]			1.5	91%
COc1cc2c(c(OC)c1OC)-c1ccc(OC)c(=O)cc1[C@@H](N(C(C)=O)C(=O)[C@H](CS)NC(=O)[C@H](CC(=O)O)NC(=O)[C@H](CC(C)C)NC(=O)[C@H](Cc1ccc(O)cc1)NC(=O)[C@@H](NC(=O)[C@H](CNC(=O)[C@H](C)NC(=O)[C@H](CO)NC(=O)[C@H](CC(N)=O)NC(=O)[C@H](Cc1ccccc1)NC(=O)CCS[C@@H]1O[C@H](CO)[C@H](O)[C@H](O)[C@H]1O)NC(=O)[C@H](C)NC(=O)[C@H](CO)NC(=O)[C@H](CC(N)=O)NC(=O)[C@H](Cc1ccccc1)NC(=O)CCS[C@@H]1O[C@H](CO)[C@H](O)[C@H](O)[C@H]1O)[C@@H](C)O)CC2 (I: [Mpa](βGal)FNSA[Dap]TYLD-X1 / II: [Mpa](βGal)FNSA; amide I:6-II:C) [listing 1 of 2 here]			5.52	19%
COc1cc2c(c(OC)c1OC)-c1ccc(OC)c(=O)cc1[C@@H](N(C(C)=O)C(=O)[C@H](CS)NC(=O)[C@H](CCCCNC(=O)CCS[C@@H]1O[C@H](CO)[C@H](O)[C@H](O)[C@H]1O)NC(=O)[C@H](Cc1ccccc1)NC(=O)[C@H](CCCNC(=N)N)NC(=O)[C@H](CC(N)=O)NC(=O)[C@H](CNC(=O)[C@@H](NC(=O)[C@H](CCC(=O)O)NC(=O)[C@H](CC(=O)O)NC(=O)CNC(=O)CCS[C@@H]1O[C@H](CO)[C@H](O)[C@H](O)[C@H]1O)[C@@H](C)O)NC(=O)[C@@H](NC(=O)[C@H](CCC(=O)O)NC(=O)[C@H](CC(=O)O)NC(=O)CNC(=O)CCS[C@@H]1O[C@H](CO)[C@H](O)[C@H](O)[C@H]1O)[C@@H](C)O)CC2 (I: [Mpa](βGal)GDET[Dap]NRFK(X2)-X1 / II: [Mpa](βGal)GDET; amide I:6-II:C)		inactive		
COc1cc2c(c(OC)c1OC)-c1ccc(OC)c(=O)cc1[C@@H](N(C(C)=O)C(=O)[C@H](CS)NC(=O)[C@H](CC(=O)O)NC(=O)[C@H](CC(C)C)NC(=O)[C@H](Cc1ccc(O)cc1)NC(=O)[C@@H](NC(=O)[C@H](CNC(=O)[C@H](C)NC(=O)[C@H](CO)NC(=O)[C@H](CC(=O)O)NC(=O)[C@H](Cc1ccccc1)NC(=O)CCS[C@@H]1O[C@H](CO)[C@H](O)[C@H](O)[C@H]1O)NC(=O)[C@H](C)NC(=O)[C@H](CO)NC(=O)[C@H](CC(=O)O)NC(=O)[C@H](Cc1ccccc1)NC(=O)CCS[C@@H]1O[C@H](CO)[C@H](O)[C@H](O)[C@H]1O)[C@@H](C)O)CC2 (I: [Mpa](βGal)FDSA[Dap]TYLD-X1 / II: [Mpa](βGal)FDSA; amide I:6-II:C) [listing 2 of 2 here]	68			
COc1cc2c(c(OC)c1OC)-c1ccc(OC)c(=O)cc1[C@@H](N(C(C)=O)C(=O)[C@H](CS)NC(=O)[C@H](CC(=O)O)NC(=O)[C@H](CC(C)C)NC(=O)[C@H](Cc1ccc(O)cc1)NC(=O)[C@@H](NC(=O)[C@H](CNC(=O)[C@H](C)NC(=O)[C@H](CO)NC(=O)[C@H](CC(N)=O)NC(=O)[C@H](Cc1ccccc1)NC(=O)CCS[C@@H]1O[C@H](CO)[C@H](O)[C@H](O)[C@H]1O)NC(=O)[C@H](C)NC(=O)[C@H](CO)NC(=O)[C@H](CC(N)=O)NC(=O)[C@H](Cc1ccccc1)NC(=O)CCS[C@@H]1O[C@H](CO)[C@H](O)[C@H](O)[C@H]1O)[C@@H](C)O)CC2 (I: [Mpa](βGal)FNSA[Dap]TYLD-X1 / II: [Mpa](βGal)FNSA; amide I:6-II:C) [listing 2 of 2 here]	6			
COc1cc2c(c(OC)c1OC)-c1ccc(OC)c(=O)cc1[C@@H](N(C(C)=O)C(=O)[C@H](CS)NC(=O)[C@H](CCCCNC(=O)CCS[C@@H]1O[C@H](CO)[C@H](O)[C@H](O)[C@H]1O)NC(=O)[C@H](Cc1ccccc1)NC(=O)[C@H](CCCNC(=N)N)NC(=O)[C@H](CC(N)=O)NC(=O)[C@H](CNC(=O)[C@@H](NC(=O)[C@H](CCC(=O)O)NC(=O)[C@H](CC(N)=O)NC(=O)CNC(=O)CCS[C@@H]1O[C@H](CO)[C@H](O)[C@H](O)[C@H]1O)[C@@H](C)O)NC(=O)[C@@H](NC(=O)[C@H](CCC(=O)O)NC(=O)[C@H](CC(N)=O)NC(=O)CNC(=O)CCS[C@@H]1O[C@H](CO)[C@H](O)[C@H](O)[C@H]1O)[C@@H](C)O)CC2 (I: [Mpa](βGal)GNET[Dap]NRFK(X2)-X1 / II: [Mpa](βGal)GNET; amide I:6-II:C)		inactive		

Source: ChEMBL document CHEMBL1240485, “Glycopeptide dendrimer colchicine conjugates targeting cancer cells” (Bioorg Med Chem, 2010)
